Test results: PMC9066373 (Journal for Immunotherapy of Cancer, 2022)

Tested on: HHD-DR1 mice
Experiment: Immunization of HHD-DR1 mice, IFN-γ ELISPOT of splenocytes
Format: in vivo
Settings: HHD-DR1 mice n=4, poly(I:C), in words
Outline: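 HHD-DR1 transgenic mice (human HLA-A*02.01 and HLA-DRB1*01; n=4/group) received a CD8 neoantigen peptide with poly(I:C), combined with a CD4 neoantigen peptide, anti-CD40 or both. Adjuvants were given at 50 µg/mouse. Class I peptide was injected s.c.; class II peptide i.v., boosted 1 week later. Spleens were taken 7 days after the last dose. Splenocytes (8×10⁵/well) were peptide-stimulated (10–0.01 µM) for 24 h and read by IFN-γ ELISPOT, no-peptide background subtracted.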

Sequence: KYVYDFGVSV
- Response against KYV when antiCD40 is added to KYV plus EVT: antiCD40 did not improve responses
